Arr AP2 block: inhibitors of beta-arrestin/AP2 binding, primary screen, biochemical, GPCR trafficking, flow cytometry. beta-arrestin 1 C-terminal peptide binding to AP2 beta2-adaptin appendage (human). FITC-arrestin peptide / GST-AP2 beads; AP2 beta2 appendage carries R879A mutation. inhibition, % at 10 µM. 340,000 tested, 0.31% active;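 active = inhibition above a set limit, near 3 SD of compounds lacking own fluorescence, cut at about 54% in these data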;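 also: plate controls were DMSO wells for no effect and 5 µM unlabelled arrestin peptide for full effect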
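Material – AP2 appendage R879A on GSH beads · Buffer or medium – PBS with 0.05% Tween 20 and 0.1% BSA · Probe or stimulus – fluorescein-tagged arrestin peptide at 50 nM final · Incubation – compound with beads 12 min RT, then probe 1 h RT · Detection – high-throughput flow cytometry of beads, ex 488, em 535 nm · Evaluation – percent response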
PolyA inh: polyadenylation inhibitors in yeast reporter cells, primary screen, luminescence, S. cerevisiae. activity score, % at 12 µM. S. cerevisiae SKY197-pL101 polyadenylation reporter, beta-gal luminescence; efflux-impaired pdr1/pdr3 knockout yeast; score 100 = 6 SD above DMSO. 300,000 tested, 0.02% active;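 active = lowest replicate activity score at least 50, where 100 means six control SD above control mean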;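 also: yeast exposed to compound for 9 h at 30 °C; higher score means more reporter readthrough which indicates perturbed polyadenylation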
UCH37 inh: inhibitors of human UCH37 deubiquitinase, primary screen, biochemical, Ub-AMC cleavage, fluorescence. Ubiquitin carboxyl-terminal hydrolase isozyme L5 (Homo sapiens), Q9Y5K5. purified proteasome/UCH37. inhibition, % (test concentration not listed). 330,000 tested, 0.33% active. AID 588478, 2011;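 active = mean inhibition over replicate wells above about 20%, limit read from the data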;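 also: 0% = compound-free wells with enzyme and 100% = wells lacking proteasome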
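system = Proteasome-associated human UCH37 deubiquitinase | amount = 0.15 nM proteasome as dispensed | medium = pH 7.4 Tris-HCl (50 mM) with ovalbumin, ATP-MgCl2, DTT | incubation = 30 min preincubation with enzyme, 25 min cleavage at room temperature | detection = AMC fluorescence 355/460 nm | read-out basis = percent inhibition | controls = no-proteasome and no-compound wells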
A3G deaminase: APOBEC3G DNA deaminase inhibitors, primary screen, biochemical, fluorescence, single-stranded DNA substrate, uHTS. DNA dC->dU-editing enzyme APOBEC-3G (Homo sapiens), Q9HC16. recombinant A3G, ssDNA deamination FAM/TAMRA fluorescence. inhibition, % at 20 µM. 330,000 tested, 0.28% active. AID 493012, 2011;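 active = inhibition of at least 40% at 20 µM, with no more than 30% in the related APOBEC3A deaminase screen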;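 also: plate controls were DMSO wells with A3G for no effect and wells lacking A3G enzyme for full effect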
AHR activator: AHR activators, primary screen, cell-based, luminescence, luciferase reporter, human. AHR-responsive luciferase reporter cells. activation, % at 5 µM. 320,000 tested, 2.5% active. AID 2796, 2010; in the data active = activation above about 47%;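 also: 0% = vehicle wells and 100% = reference agonist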
Target sequence (P35869 whole entry, looked up): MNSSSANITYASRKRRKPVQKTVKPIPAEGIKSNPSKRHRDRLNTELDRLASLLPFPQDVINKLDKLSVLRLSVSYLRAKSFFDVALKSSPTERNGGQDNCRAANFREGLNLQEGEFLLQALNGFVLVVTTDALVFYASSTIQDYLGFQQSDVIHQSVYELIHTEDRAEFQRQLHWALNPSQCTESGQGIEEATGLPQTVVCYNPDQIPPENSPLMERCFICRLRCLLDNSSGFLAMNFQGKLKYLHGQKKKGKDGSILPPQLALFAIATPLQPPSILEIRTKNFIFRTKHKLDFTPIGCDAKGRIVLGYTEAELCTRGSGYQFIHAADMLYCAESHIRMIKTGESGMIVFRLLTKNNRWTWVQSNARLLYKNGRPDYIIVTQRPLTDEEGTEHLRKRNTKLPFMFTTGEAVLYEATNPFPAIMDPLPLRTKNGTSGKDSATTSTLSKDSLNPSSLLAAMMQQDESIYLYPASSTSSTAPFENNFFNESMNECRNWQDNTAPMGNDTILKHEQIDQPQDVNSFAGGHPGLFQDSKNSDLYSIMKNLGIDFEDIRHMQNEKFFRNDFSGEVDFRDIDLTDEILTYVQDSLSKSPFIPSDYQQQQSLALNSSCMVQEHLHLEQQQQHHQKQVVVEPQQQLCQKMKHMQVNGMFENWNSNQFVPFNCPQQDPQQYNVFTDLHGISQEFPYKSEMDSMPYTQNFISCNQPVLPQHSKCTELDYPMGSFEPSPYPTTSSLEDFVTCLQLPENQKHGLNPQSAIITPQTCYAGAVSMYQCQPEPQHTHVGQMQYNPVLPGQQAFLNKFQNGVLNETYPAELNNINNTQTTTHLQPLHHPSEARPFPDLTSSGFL
A3A deaminase: APOBEC3A ssDNA deaminase inhibitors, primary screen, selectivity assay for APOBEC3G inhibitor project, biochemical, FAM/TAMRA oligo cleavage fluorescence; inhibition, % at 20 µM; recombinant A3A, FAM/TAMRA ssDNA deamination fluorescence; DNA dC->dU-editing enzyme APOBEC-3A (Homo sapiens), P31941; AID 493011, 2011; 330,000 tested, 0.41% active;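 active = at least 40% inhibition at 20 µM here, with at most 30% in a related deaminase screen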;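 also: plate controls were A3A with DMSO for no effect and wells lacking A3A enzyme for full effect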
AHR act cf: AHR activators, confirmation, cell-based, luminescence, luciferase reporter, human; shares compounds with AHR activator; human cells, AHR-responsive luciferase reporter; activation, % at 9 µM; 2,300 tested, 87% active; in the data active = activation above about 49%;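 also: HepG2 hepatoma cells carrying a DRE-driven firefly luciferase reporter; 0% = vehicle wells and 100% = reference agonist wells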
PXR counter: human PXR activators, counter-screen for AHR activator project, cell-based, luciferase luminescence. activation, % at 11.6 µM. shares compounds with AHR activator. 2,300 tested, 88% active. cell-based PXR reporter. AID 434939, 2010; in the data active = activation above about 11%;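 also: human hepatoma DPX-2 cells expressing full-length human PXR; 0% = DMSO and 100% = reference agonist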
* hit, by the source's call; / = no result shown. Sampled rows, rich in hits. Any-hit rate of the full collection: about 3.4%.

SMILES	Arr AP2 block	PolyA inh	UCH37 inh	A3G deaminase	AHR activator	A3A deaminase	AHR act cf	PXR counter
COc1ccc(/C=N/NC(=O)c2nc(Cl)c(Cl)c(N)c2Cl)cc1COc1ccc(F)cc1F	7	12	/	0	84*	5	97*	60*
CN(C)C(=O)c1ccc(N=Nc2c(O)c3ccccc3[nH]c2=O)cc1	26	/	13	/	/	/	/	/
O=C(NN=Cc1cc(Br)cs1)c1ccccc1[N+](=O)[O-]	/	/	4	/	/	/	/	/
COc1ccc(OC)c2nc(-c3cccnc3)ccc12	37	-2	1	-6	93*	0	143*	22*
Cc1ccc(-c2nnc(SCC(=O)NN=Cc3ccccc3C(=O)O)n2-c2ccc(Cl)cc2)cc1	/	/	1	/	/	/	/	/
COc1ccc(C=NN2C(=O)C3C4C=CC(C4)C3C2=O)cc1[N+](=O)[O-] (stereo not drawn)	/	/	6	/	/	/	/	/
O=C(/C=C/c1ccccc1[N+](=O)[O-])Nc1cccnc1	-3	10	4	-2	145*	-1	83*	33*
c1ccc(-c2nc3c4ccccc4ccn3c2CN2CCOCC2)cc1	12	1	-3	-3	46	1	/	/
O=C(Nc1cccc(Cl)c1Cl)c1ccccc1OCC(=O)N1CCOCC1	13	1	1	2	82*	-1	89*	49*
COc1ccccc1-c1noc(-c2ccco2)n1	-5	-12	5	-4	90*	-1	120*	17*
O=C(/C=C\c1cccs1)c1c(O)ccc2ccc(=O)oc12	-7	-4	3	-9	85*	-4	97*	/
Cc1ncc(CO)c(/C=N/Nc2ccc(C(F)(F)F)cn2)c1O	2	-14	/	-11	81*	-5	2	15*
CCC(Oc1ccccc1OC)C(=O)Nc1ccc2c(c1)OCO2 (stereo not drawn)	-1	4	5	1	115*	4	115*	56*
CCn1c(NC(=O)C2CCCCC2)nc2ccccc21	0	-15	1	-6	1	-12	/	/
Cc1cccc(/C=N/NC(=O)c2cccc(NC(=O)c3ccccc3)c2)n1	4	6	/	-8	106*	0	102*	28*
CCN(Cc1ccccc1)c1ccc(/C=C(\C#N)c2ccccn2)cc1	-9	-7	1	-9	86*	-2	70*	44*
CC(=NNC(=O)c1ccc([N+](=O)[O-])c(C)c1)c1ccccc1Cl	/	/	-1	/	/	/	/	/
O=C(Nc1ccc(Cl)cc1)c1cccc(NC2=NC3CS(=O)(=O)CC3S2)c1 (stereo not drawn)	9	2	2	-7	182*	-2	117*	19*
CN(C)c1ccc(Nc2nc(N)c([N+](=O)[O-])c(N3CCOCC3)n2)cc1	30	-8	14	-1	82*	1	68*	39*
CC(C)OCCCNC(=O)c1c(N)n(N=Cc2cccs2)c2nc3ccccc3nc12	/	/	-286	/	/	/	/	/
O=C(Nc1cccc(-c2csc(Nc3ccc(Cl)cc3)n2)c1)c1ccccc1	13	-8	1	-3	93*	-3	95*	22*
CCOc1ccccc1NC(=O)C1CCCC1	-7	/	/	/	/	/	/	/
CC(=O)N1CCN(C(=S)c2cccc([N+](=O)[O-])c2)CC1	3	-10	0	-9	-1	-6	/	/
CCOC(=O)C(C(C)=NNC(=O)C1CC1c1ccccc1)C(C)C (stereo not drawn)	/	/	4	/	/	/	/	/
CC(=NNC(=O)c1ccncc1)c1cccs1	/	/	9	/	/	/	/	/
SMILES	Arr AP2 block	PolyA inh	UCH37 inh	A3G deaminase	AHR activator	A3A deaminase	AHR act cf	PXR counter
Cn1cccc1CC(=O)NN=Cc1c2ccccc2cc2ccccc12	/	/	-13	/	/	/	/	/
Cc1nn(-c2ccccc2)c(Cl)c1C=NNC(=O)c1ccccc1F	/	/	4	/	/	/	/	/
COc1ccc(N2CCN(c3cc(C)c4cccc(C)c4n3)CC2)cc1	21	1	/	-1	129*	-8	95*	13*
FC(F)(F)c1nnc(-c2ccccc2)nc1N1CCCC1	4	-34	2	-17	85*	24	131*	52*
COc1cc(C(CCN2CCCCC2)c2c(OC)cc(OC)c3c(-c4ccccc4)cc(=O)oc23)cc(OC)c1OC (stereo not drawn)	-4	10	0	-9	-1	-3	/	/
CC(=NNC(=O)Cn1cc([N+](=O)[O-])cn1)c1ccc(O)cc1	/	/	2	/	/	/	/	/
Cc1cc(=O)n(CC(=O)O)c2ccccc12	0	1	2	-10	0	-1	/	/
CON=Cc1ccc(N2CCN(C(=O)c3cccc(C(F)(F)F)c3)CC2)c([N+](=O)[O-])c1	/	/	6	/	/	/	/	/
CN(c1ccc(C(=O)NN=Cc2cccc([N+](=O)[O-])c2)cc1)S(=O)(=O)c1ccccc1	/	/	6	/	/	/	/	/
Cc1nc(NCCCn2ccnc2)c2oc3ccccc3c2n1	-6	-1	-1	-1	79*	-20	110*	23*
Cc1[nH]c2ccccc2c1C(=O)CSc1cccc[n+]1[O-]	16	22	4	-5	19	0	/	/
NNC(=O)c1ccc2nc(-c3ccc(Br)cc3)cn2c1	-11	-19	/	3	100*	-5	50*	21*
CCc1cc(C(=O)N/N=C/c2c(C)[nH]c3ccccc23)cs1	1	9	/	0	99*	-2	83*	28*
COc1ccccc1-c1noc(-c2ccccc2)n1	3	-21	/	6	122*	0	101*	26*
CCOc1cc(C=NNC(=O)c2cc(C)n(-c3ccc(F)cc3)c2C)ccc1O	/	/	1	/	/	/	/	/
CC(C)c1ccc(NC(=S)NC2CCCCCC2)cc1	6	-11	0	-6	12	-5	/	/
O=C(NN=Cc1cc(Br)c(Br)o1)c1ccc2c(c1)OCCO2	/	/	8	/	/	/	/	/
O=C(CON=Cc1ccc(OC(F)F)cc1)N1CCc2ccccc21	/	/	6	/	/	/	/	/

High-throughput results: PubChem BioAssay, several laboratories
